Only some compounds are listed: those with a hit (about 3.2% of all), similar ones and a draw of the others.
SF1 activator: SF-1 (human) activation; CHO-K1 Gal4-SF-1 LBD luciferase reporter; % increase over DMSO SF-1-specific signal; hit rate 1.9% among 65,000; activation, % at 10 µM; Q13285; AID 522;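 active = activation above the mean activation of all tested compounds plus 3 SD, cut at about 50% in these data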
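material = CHO-K1 cells with Gal4–hSF-1 LBD chimera plus Gal4-driven luciferase | compound = 10 µM single point, 1% DMSO | incubation = 20 h compound exposure at 37 °C after 1 h cell settling | measured by = SteadyLite luciferase luminescence | evaluation = percent activation relative to DMSO median and mock-transfected background | control set = DMSO negative control and −SF1 background wells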
Ec RNAP inh: Escherichia coli RNA polymerase inhibition | P0A8V2 | E. coli RNA polymerase, fluorescence transcription assay | inhibition, %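 (tested at 10 µM)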 | hit rate 0.2% among 62,000; in the data active = inhibition above about 20%;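 note: 0% = enzyme without compound and 100% = no enzyme blank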
JNK3 inh: blocks human JNK3 kinase activity | inhibition, % at 8 µM | hit rate 0.61% among 60,000 | P53779 | purified JNK3 kinase activity, HTS | AID 746; in the data active = inhibition above about 17%;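 note: 0% = DMSO and 100% = reference inhibitor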
RORa activator: activates the human nuclear receptor RORA. hit rate 1.5% among 65,000. activation, % at 10 µM. CHO-K1 Gal4-RORA LBD luciferase reporter, luminescence; percent increase over mock-subtracted basal signal;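 active = activation above the mean of all tested compounds plus 3 SD, cut at about 49% in these data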;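 note: 0% = DMSO-treated RORA cells and 100% = added signal equal to DMSO minus mock-transfected cells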
BAP1 inh: blocks human BAP1 ubiquitin-AMC hydrolysis; Q92560; recombinant BAP1, Ub-AMC hydrolysis fluorescence kinetic; hits give low values; activity remaining (% of control), % at 20 µM; hit rate 0.48% among 72,000;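 active = activity remaining at or below 50% of control, provided the compound also passes the data quality filters; inactive = the rest, including low values that fail the filters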;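 note: 100% = DMSO wells rate and 0% = substrate alone blank rate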
Active calls of the source: *; . = no result given.

SMILES	SF1 activator	Ec RNAP inh	JNK3 inh	RORa activator	BAP1 inh
COC(=O)Nc1nc2ccc(C(=O)c3ccccc3)cc2[nH]1	-40.0	5.3	20.9*	-7.6	92.4
O=C(OCc1nc2ccccc2s1)c1cccs1	50.1*	5.8	-1.0	52.7*	58.3
C=CCn1c(SCC(=O)Nc2ccc(C(=O)OCC)cc2)nnc1-c1cccs1	15.4	9.5	-3.2	3.5	102.5
O=C(Nc1ccc(N2CCCCC2)c(Cl)c1)c1cccnc1	75.1*	7.8	-2.5	38.5	106.0
COc1cccc(N2CCN(Cc3cccnc3)CC2)c1	-4.4	5.7	4.2	-4.9	79.0
COc1ccc(NC(=O)NCCN2CCc3ccccc3C2)cc1	-1.2	.	-3.5	-6.9	90.5
CC(C)CC(=O)Nc1ccc2oc(-c3ccncc3)nc2c1	55.3*	7.0	-1.9	34.6	82.7
COc1ccc(NC(=O)Nc2ccc(N(C)C)cc2)cc1	29.4	2.1	-23.2	57.9*	91.7
Cn1c(=O)cc(OCCCC(=O)NCCCN2CCN(Cc3ccccc3)CC2)c2ccccc21	-4.1	9.1	2.5	-28.9	105.6
c1ccc(-c2noc(-c3ccncc3)n2)nc1	14.2	6.6	3.4	34.7	118.0
O=C(Nc1ccc2nn(-c3ccccc3)nc2c1)c1cccs1	69.6*	8.7	4.4	11.7	107.7
CC(C)N(Cc1nc(-c2ccccc2)no1)C(=O)CSc1ccccc1	1.5	9.1	-1.8	12.6	62.3
CC(C)COc1ccc(-c2nnc(-c3ccncc3)o2)cc1	84.9*	0.0	-0.9	32.7	110.5
c1ccc(-c2noc(C34CC5CC(CC(C5)C3)C4)n2)nc1	85.6*	15.7	5.4	42.1	77.1
O=C(Nc1ccc(N2CCCCC2)cc1)c1cncc(Br)c1	8.0	7.7	-6.5	78.1*	95.9
CC(=O)c1cc2c(=O)c3cc(C)ccc3oc2nc1C	38.3	5.5	8.2	57.6*	.
COc1cc(C(=O)NCc2cn3cccc(C)c3n2)cc(OC)c1OC	13.7	12.6	-2.1	4.2	95.5
COc1cccc(C(=O)Nc2ccc(N(C)C)cc2)c1OC	50.3*	-4.1	-6.8	42.6	84.8
CCOC(=O)C1=C(c2ccccc2)OC(N)=C(C#N)C1C(C)C (stereo not drawn)	13.7	39.7*	0.9	-18.3	112.0
O=C(Nc1nc2c(s1)CCc1ccccc1-2)c1ccco1	37.1	-0.5	.	6.1	91.8
c1ccc(-c2n[nH]c3c2CCC3)cc1	-2.9	7.3	18.0*	-3.3	96.3
O=C(CN1C(=O)COc2ccccc21)N1CCN(c2ccccc2F)CC1	4.5	1.2	-3.0	1.4	90.2
COc1cccc(-c2nn(C)c3sc(C(=O)Nc4ccc5c(c4)OCCO5)cc23)c1	80.1*	-2.0	12.9	56.5*	.
Cc1[nH]c2ccc(F)cc2c(=O)c1SC(F)(F)C(F)C(F)(F)F (stereo not drawn)	13.0	8.5	0.7	-15.9	74.4
[O-][N+]1=c2ccc(Nc3ccccc3)cc2=NC12CCCCC2	-61.8	3.4	5.5	-50.6	135.9
SMILES	SF1 activator	Ec RNAP inh	JNK3 inh	RORa activator	BAP1 inh
CCOC(=O)c1ccc(NC(=O)c2ccc3c(c2)OCO3)cc1	37.3	8.9	-4.6	29.5	107.8
COc1ccc(NC(=O)Nc2ccc3nccnc3c2)cc1	51.0*	8.2	3.4	57.2*	86.7
COC(=O)c1c(NC(=O)c2nc3ccccc3s2)sc2c1CCN(C(C)=O)C2	40.6	-1.2	5.9	36.2	83.2
COc1cccc(-c2nnc3sc(-c4ccco4)nn23)c1	49.6*	3.6	3.1	33.7	69.8
O=C(Cc1cc(=O)oc2cc(O)ccc12)NCC1CCC(C(=O)O)CC1 (stereo not drawn)	10.7	-190.8	1.9	-14.0	.
Cc1ccc(C(=O)OCc2cc3ccccc3[nH]c2=O)cc1	25.8	-10.3	28.3*	21.7	77.9
C=CCn1c(SCC(=O)c2ccc(NS(=O)(=O)c3ccccc3)cc2)nnc1-c1cccs1	2.1	25.7*	1.0	14.8	.
O=C(OCC(=O)N1CCCCCC1)c1cccs1	54.8*	8.8	-7.1	13.7	120.2
COc1cccc2c(=O)c(SC(F)(F)C(F)C(F)(F)F)c(C)[nH]c12 (stereo not drawn)	50.7*	-9.2	1.9	45.9	67.7
Cc1cccc(C(=O)OCc2cc3ccccc3[nH]c2=O)c1	1.4	13.2	13.3	-4.5	79.8
Cc1nn(-c2ccccc2)c(C)c1NC(=O)c1cccs1	-4.1	-8.0	-10.1	-8.1	88.1
COc1ccc(-c2cc(C(=O)NCc3ccccc3)no2)cc1OC	4.5	4.3	-0.6	10.3	133.9
O=C(Cc1ccc(Cl)cc1)Nc1ccc(N2CCN(C(=O)c3ccco3)CC2)cc1	-9.4	8.3	0.6	-6.1	59.5
OCCNCc1ccc(OC2CCCC2)cc1	14.5	3.4	-0.1	-15.7	138.0

Screens: PubChem BioAssay, several laboratories
